Series [1] relates to Plasma. Nature of the series: Drug metabolism in Sprague-Dawley rat plasma assessed as nicotinuric acid levels at 100 mg/kg, po administered as single dose after 6 hrs by LC/MS/MS analysis. The following applies: in vivo. Format: ADME, organism-based. The method in brief: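 Single oral dose to Sprague Dawley rats; plasma collected at 0.25, 0.5, 1, 2, 4 and 6 hr; analytes in plasma quantified by LC/MS/MS.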

The test system of series [2] is Plasma. Description: Drug metabolism in Sprague-Dawley rat plasma assessed as niacin formation at 300 mg/kg, qd administered through oral gavage for 7 days measured 2 hrs post last dose by LC/MS/MS analysis. The following applies: in vivo, BLD = below limit of detection. Format: ADME, organism-based.
In series [3] the test system is Plasma. Nature of the series: Drug metabolism in Sprague-Dawley rat plasma assessed as niacin linker metabolite N-(2-aminoethyl)nicotinamide formation at 300 mg/kg, qd administered through oral gavage for 7 days measured 2 hrs post last dose by LC/MS/MS analysis. Format: ADME, organism-based. As to conditions: in vivo.
In series [4] the test system is Liver. Nature of the series: Drug metabolism in Sprague-Dawley rat liver assessed as niacin linker metabolite N-(2-aminoethyl)nicotinamide formation at 300 mg/kg, qd administered through oral gavage for 7 days measured 2 hrs post last dose by LC/MS/MS analysis. Format: ADME, organism-based. The following applies: in vivo.
The subject of series [5] is Liver. Description: Drug metabolism in Sprague-Dawley rat liver assessed as linker EPA metabolite (5Z,8Z,11Z,14Z,17Z)-N-(2-aminoethyl)icosa-5,8,11,14,17-pentaenamide formation at 300 mg/kg, qd administered through oral gavage for 7 days measured 2 hrs post last dose by LC/MS/MS analysis. Format: ADME, organism-based. The following applies: in vivo.
In series [6] the target is T1, Sterol regulatory element-binding protein 2 (Homo sapiens) (UniProt Q12772).
T1 sequence (whole entry): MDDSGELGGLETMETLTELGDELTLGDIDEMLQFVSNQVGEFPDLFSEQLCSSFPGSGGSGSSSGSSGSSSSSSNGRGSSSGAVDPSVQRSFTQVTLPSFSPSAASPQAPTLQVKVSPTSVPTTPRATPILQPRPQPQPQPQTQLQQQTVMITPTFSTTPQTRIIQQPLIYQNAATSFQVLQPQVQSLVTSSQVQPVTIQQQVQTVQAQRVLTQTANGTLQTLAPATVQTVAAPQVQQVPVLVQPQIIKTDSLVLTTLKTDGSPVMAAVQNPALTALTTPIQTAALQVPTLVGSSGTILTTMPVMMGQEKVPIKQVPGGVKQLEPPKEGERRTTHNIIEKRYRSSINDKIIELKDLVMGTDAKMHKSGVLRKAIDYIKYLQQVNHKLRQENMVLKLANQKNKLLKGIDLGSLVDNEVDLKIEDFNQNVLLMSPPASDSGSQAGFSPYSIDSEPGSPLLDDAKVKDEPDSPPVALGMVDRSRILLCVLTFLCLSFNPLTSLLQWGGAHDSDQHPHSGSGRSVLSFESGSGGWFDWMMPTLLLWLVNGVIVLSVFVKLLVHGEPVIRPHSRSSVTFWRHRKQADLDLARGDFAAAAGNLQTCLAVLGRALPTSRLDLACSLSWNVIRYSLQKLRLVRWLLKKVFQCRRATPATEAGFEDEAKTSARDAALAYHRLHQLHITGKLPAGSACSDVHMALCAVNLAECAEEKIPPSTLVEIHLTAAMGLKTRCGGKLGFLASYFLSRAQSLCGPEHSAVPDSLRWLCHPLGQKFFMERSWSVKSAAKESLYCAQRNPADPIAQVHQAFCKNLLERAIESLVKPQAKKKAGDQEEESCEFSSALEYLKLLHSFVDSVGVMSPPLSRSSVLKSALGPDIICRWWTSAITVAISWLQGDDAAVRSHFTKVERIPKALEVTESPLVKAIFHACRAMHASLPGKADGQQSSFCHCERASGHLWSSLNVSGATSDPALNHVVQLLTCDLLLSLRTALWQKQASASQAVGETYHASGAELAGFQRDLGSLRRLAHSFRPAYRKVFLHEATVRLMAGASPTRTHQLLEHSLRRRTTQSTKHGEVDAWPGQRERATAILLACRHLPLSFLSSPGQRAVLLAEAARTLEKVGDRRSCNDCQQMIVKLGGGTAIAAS
Nature of the series: Inhibition of SREBP2 maturation in human HepG2 cells at 25 uM after overnight incubation by immunoblot analysis in the presence of atorvastatin. The class given is cell-based. The method in brief: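 Human HepG2 cells incubated with compound (25 and 50 µM), alone or together with 10 µM atorvastatin; mature SREBP-2 protein level assessed.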

Series [7] concerns HepG2. Description: Inhibition of ApoB secretion in human HepG2 cells after 16 hrs by ELISA. Format: functional, cell-based. Background: ELISA stands for enzyme-linked immunosorbent assay.
Series [8] deals with Mus musculus. Nature of the series: Inhibition of triglyceride levels in po dosed ApoE*3-Leiden mouse plasma administered for 16 weeks. Format: functional, organism-based. In outline: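 Transgenic ApoE*3-Leiden mice on high-cholesterol Western-type diet dosed over 16 weeks; plasma PCSK9, total cholesterol, triglycerides and lipoprotein profile (VLDL, LDL) assessed at study end.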

In series [9] the test system is Plasma. Nature of the series: Drug metabolism in Sprague-Dawley rat plasma assessed as salicyluric acid formation at 300 mg/kg, po administered for 14 days followed by 7 day washout cycle measured on day 21. The class given is ADME, organism-based. The following applies: in vivo.
A short description of series [10]: AUClast in Sprague-Dawley rat at 300 mg/kg, po measured up to 24 hrs post dose. Format: ADME, organism-based. More on the design: dose 300 mg/kg, time < 24 hr, route oral. As to conditions: in vivo. In outline:
(§1)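 Single oral dose of 300 mg/kg to Sprague Dawley rats. Plasma collected at 0, 0.5, 1, 2, 4, 8 and 24 hr. Analytes were the parent, the salicylate-linker and linker-DHA metabolites, salicylic acid and salicyluric acid; Cmax and AUClast derived.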

The test system of series [11] is Rattus norvegicus. Nature of the series: AUClast in Sprague-Dawley rat assessed as salicylate-linker metabolite N-(2-aminoethyl)-2-hydroxy-benzamide at 300 mg/kg, po measured up to 24 hrs post dose. Format: ADME, organism-based. More on the design: time < 24 hr, dose 300 mg/kg, route oral. As to conditions: in vivo. In outline:
as §1

In series [12] the test system is Muscle tissue. Description: Drug metabolism in Sprague-Dawley rat muscle assessed as salicylic acid formation at 300 mg/kg, po administered for 7 days measured 4 hrs post dose on day 7. The class given is ADME, organism-based. The following applies: in vivo. The method in brief:
(§2)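 Male Sprague Dawley rats, groups of 4, dosed orally at 300 mg/kg once daily for 14 days. Animals killed on days 1, 3, 7 and 14, with plasma, brain, epididymal fat, liver and muscle taken 4 hr after dosing. Parent, salicylic acid and salicyluric acid were measured.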

For series [13], the system named is Brain. Description: Drug metabolism in Sprague-Dawley rat brain assessed as salicylic acid formation at 300 mg/kg, po administered for 7 days measured 4 hrs post dose on day 7. Format: ADME, organism-based. The following applies: in vivo. In outline: as §2
The subject of series [14] is Brain. Nature of the series: Drug metabolism in Sprague-Dawley rat brain assessed as salicyluric acid formation at 300 mg/kg, po administered for 7 days measured 4 hrs post dose on day 7. Format: ADME, organism-based. The following applies: in vivo. The method in brief: as §2
Series [15] deals with Rattus norvegicus. Description: Cmax in Sprague-Dawley rat assessed as salicylic acid at 300 mg/kg, po measured up to 24 hrs post dose. Format: ADME, organism-based. Also noted: dose 300 mg/kg, route oral. As to conditions: in vivo. The method in brief: as §1
Series [16] deals with Liver. Description: Drug metabolism in Sprague-Dawley rat liver assessed as salicyluric acid formation at 300 mg/kg, po administered for 7 days measured 4 hrs post dose on day 7. The class given is ADME, organism-based. As to conditions: in vivo. In outline: as §2
Series [17] has as its system Plasma. Description: Drug metabolism in Sprague-Dawley rat plasma assessed as N-(2-aminoethyl)-2-hydroxy-benzamide formation at 300 mg/kg, po measured up to 24 hrs post dose. The following applies: in vivo. Format: ADME, organism-based. In outline: as §1
Series [18] has as its system Plasma. Nature of the series: Drug metabolism in Sprague-Dawley rat plasma assessed as salicylic acid formation at 300 mg/kg, po measured up to 24 hrs post dose. The class given is ADME, organism-based. The following applies: in vivo. In outline: as §1
Series [19] relates to Plasma. Nature of the series: Drug metabolism in Sprague-Dawley rat plasma assessed as (4Z,7Z,10Z,13Z,16Z,19Z)-N-(2-aminoethyl)docosa-4,7,10,13,16,19-hexaenamide formation at 300 mg/kg, po measured up to 24 hrs post dose. The following applies: in vivo.

The source made the active and inactive calls. The rule behind the calls is not given here.

As a reminder, the IC50 is the concentration that inhibits the measured activity by half. Lower therefore signals greater potency. The AUC(0-t) is exposure summed from dosing to a finite time, without extrapolation to infinity. Read a low AUC(0-t) as low exposure. By Cmax is commonly meant the peak of the concentration-time curve.

Take `CC/C=C\C/C=C\C/C=C\C/C=C\C/C=C\CCCC(=O)NCCNC(=O)c1cccnc1`: the Drug metabolism in [1] is more than 200 ng/mL; in series [2], “BLD”; in series [3], 2296 ng/mL; in series [4], 10910 ng/g; in [5], 8.7 ng/g. For the same compound, the inhibition result in series [6] and in series [8] was “Active” in each case. In addition, the inhibition entry in [7] is “Dose-dependent effect”. Besides, the IC50 in series [7] (HepG2, 16 h) came out at 27 µM.
As for `CC/C=C\C/C=C\C/C=C\C/C=C\C/C=C\C/C=C\CCC(=O)NCCNC(=O)c1ccccc1O` [EDASALONEXENT], the Drug metabolism entry in series [9] was “metabolite_notdetected”; in [12], 265.73 ng/g; in [13], 53.32 ng/g; in [14], 114.43 ng/g; in [16], 506.48 ng/g; in series [17], “metabolite_detected”. Further, the Drug metabolism result in series [18] is on record as “metabolite_detected”; in series [19] it was “metabolite_notdetected”. Also, the AUC(0-t) at 24 h in series [10] was 1940 ng·h/mL. The AUClast in [11] was found to be 2611 ng·h/mL. Also, the highest concentration (Cmax) in series [15] is 75 ng/mL.

Source of the values: ChEMBL document CHEMBL3785029, “Synthesis and Characterization of Fatty Acid Conjugates of Niacin and Salicylic Acid” (J Med Chem, 2016).
